What was measured:
Assay in all cases: Plaque inhibition test in fcwf-4 cells
type I FIPV strain KU-2 = format: cell-based, feline infectious peritonitis virus; conditions: for Plaque reduction by serial dilutions of peptides: peptide 160, 80 and 40 μM, triplicate
Summary of the method: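 Strain KU-2 plaque assay in fcwf-4 cells. Peptide from a 10 mM DMSO stock was diluted to 100 μM, or to 160, 80 and 40 μM, in medium with 2% FCS and 25 μg/mL DEAE-dextran, with 30 min RT pretreatment; 1% DMSO was the solvent control. Without washing, 10 μL of 8000 pfu/mL virus added, 30 min at 37 °C. Wash, carboxymethyl cellulose overlay, 2 days at 37 °C, crystal violet. % plaque inhibition against virus-alone wells.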

FHV strain C7301 = format: cell-based, feline herpesvirus; conditions: peptide 100 μM, fcwf-4 cells 30 min RT, triplicate
Summary of the method: (§1)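 Peptide (10 mM DMSO stock) diluted to 100 μM in medium with 2% FCS and 25 μg/mL DEAE-dextran, then applied to fcwf-4 cells for 30 min at RT. Same-fold DMSO (1%) served as solvent control. Without washing, 10 μL of 8000 pfu/mL virus added for 30 min at 37 °C. Cells washed, overlaid with 2% FCS/1.5% carboxymethyl cellulose for 2 days at 37 °C, formalin-fixed and crystal violet-stained. % plaque inhibition calculated against virus-alone wells.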

[1] = tested on: type II FIPV strain 79-1146; format: cell-based, feline infectious peritonitis virus; conditions: peptide 100 μM
Summary of the method: as §1

FCV strain F4 = format: cell-based, feline calicivirus; conditions: peptide 100 μM, fcwf-4 cells 30 min RT, triplicate
Summary of the method: as §1

type I FIPV strain Black = format: cell-based, feline infectious peritonitis virus; conditions: peptide 100 μM
Summary of the method: as §1

type I FIPV strain UCD-1 = format: cell-based, feline infectious peritonitis virus; conditions: peptide 100 μM
Summary of the method: as §1

[2] = fcwf-4 cells 30 min RT, vs 1% DMSO, triplicate

LFYKYTSLQGLYTYSNLVEL [I-S1-22]
Plaque reduction by serial dilutions of peptides (type I FIPV strain KU-2): dose-dependent

VNFSISSVEEYGFWTIAYTN [I-S1-8]
Plaque reduction by serial dilutions of peptides (type I FIPV strain KU-2): dose-dependent

YHWMNVTLHVVLNDTEKKYD [I-S1-16]
Inhibitory effect on infection by FHV strain C7301 (FHV strain C7301): no inhibitory effects
Plaque inhibition, type II FIPV strain 79-1146 ([1]; fcwf-4 cells): less than 50%
Inhibition of infection by type II FIPV strain 79-1146 [1, 2]: significantly inhibited
Inhibitory effect on infection by FCV strain F4 (FCV strain F4): no inhibitory effects
Plaque inhibition, type I FIPV strain Black (type I FIPV strain Black; fcwf-4 cells): ≥ 50%
Inhibition of infection by type I FIPV strain Black (type I FIPV strain Black; [2]): significantly inhibited
Plaque inhibition, type I FIPV strain KU-2 (type I FIPV strain KU-2; peptide 100 μM): ≥ 50%
Plaque reduction by serial dilutions of peptides (type I FIPV strain KU-2): dose-dependent
Plaque inhibition, type I FIPV strain UCD-1 (type I FIPV strain UCD-1; fcwf-4 cells): ≥ 50%
Inhibition of infection by type I FIPV strain UCD-1 (type I FIPV strain UCD-1; [2]): significantly inhibited

YTDVMVDVNGTAITRLFYCD [I-S1-10]
Plaque reduction by serial dilutions of peptides (type I FIPV strain KU-2): dose-dependent

— PMC7114445 (Virus Research, 2015)
